Shown are actives, neighbours in structure and some others; about 1% of the full set was active somewhere.
Neddyl block = cullin neddylation inhibition; TR-FRET cullin neddylation, biochemical; inhibition, % at 25 µM; hit rate 0.58% among 360,000; in the data active means inhibition above about 36%
Target sequence (P61081 whole entry, looked up): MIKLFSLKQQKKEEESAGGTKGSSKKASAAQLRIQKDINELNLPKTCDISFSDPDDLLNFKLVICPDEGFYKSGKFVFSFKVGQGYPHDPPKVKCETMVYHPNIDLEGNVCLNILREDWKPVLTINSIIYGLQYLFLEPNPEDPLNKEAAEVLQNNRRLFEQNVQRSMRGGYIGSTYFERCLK
Target sequence (Q13564 whole entry, looked up): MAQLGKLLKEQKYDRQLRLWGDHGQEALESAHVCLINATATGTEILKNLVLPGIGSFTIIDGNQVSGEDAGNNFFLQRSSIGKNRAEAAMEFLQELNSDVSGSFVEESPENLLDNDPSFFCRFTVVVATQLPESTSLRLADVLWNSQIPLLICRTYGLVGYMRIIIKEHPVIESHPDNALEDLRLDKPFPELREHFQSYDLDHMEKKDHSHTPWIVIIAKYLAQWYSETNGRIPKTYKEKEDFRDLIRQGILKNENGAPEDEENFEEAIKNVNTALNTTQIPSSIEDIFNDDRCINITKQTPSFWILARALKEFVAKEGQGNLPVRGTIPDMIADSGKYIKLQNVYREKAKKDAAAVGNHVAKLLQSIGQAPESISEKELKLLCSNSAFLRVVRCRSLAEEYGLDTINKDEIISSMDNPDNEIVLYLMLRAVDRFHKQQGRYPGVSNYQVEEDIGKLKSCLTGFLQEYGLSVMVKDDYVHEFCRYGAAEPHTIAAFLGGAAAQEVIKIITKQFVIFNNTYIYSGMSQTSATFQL
PKA-R2B act = activates the human PKA-R2B holoenzyme complex; P22694+P31323; PKA-R2B holoenzyme dissociation, Cy5-IP20 fluorescence polarization; R2B truncated from residue 108, S112A mutant; 0% DMSO only, 100% 113 µM cGMP; activation, % at 11.4 µM; hit rate 0.079% among 340,000;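 active means activation above a cutoff set at the mean over all compounds plus 3 SD, cut at about 18% in these data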;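 further: higher means more holoenzyme dissociation and a rise in polarization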
Tn7 DDE FP = DD(E)-Tn7 binding inhibition, primary FP screen | hit rate 0.13% among 370,000 | P02675 | inhibition, % at 8.3 µM | FP displacement of FITC-Tn7 peptide from fibrin DD(E); 0% = median of compound wells per plate | AID 720508;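 active means inhibition above the mean of compounds falling within the control limits plus 3 SD of them, cut at about 14% in these data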;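 further: 0% = plate median of compound wells and 100% = 10 µM Aha-Tn7 peptide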
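Test system: human clot-derived fibrin DD(E) complex / Quantity: 2 µM final DD(E) protein / Incubation: 10 min plus 3 h, room temperature / Measured by: fluorescence polarization / Benchmarks: high control of 10 µM Aha-Tn7 peptide / Replicates: singlicate testing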
Tn6 DDE FP = DD(E)-Tn6 binding inhibition, primary FP screen | hit rate 0.21% among 370,000 | AID 720509 | Fibrin DD(E) TRITC-Tn6 fluorescence polarization displacement | P02675 | inhibition, % at 8.3 µM;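 active means inhibition above a per-campaign cutoff: mean of compounds within control limits plus 3 SD, cut at about 15% in these data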;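 further: 0% = median of all compound wells on the plate and 100% = blocking peptide control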
PKA-R1A activ = activators of PKA-R1A complex. PKA-R1A dissociation, Cy5-IP20 fluorescence polarization; scaled: DMSO 0%, 113 µM cGMP 100%. activation, % at 11.4 µM. hit rate 0.083% among 340,000. AID 504707;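 active means percent activation above the mean of all tested compounds plus 3 SD, cut at about 19% in these data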;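 further: higher means more PKAc released from R1A so a rise in polarization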
Tn7 DDE conf = confirmation of inhibitors of Tn7 binding to human fibrin DD(E) | AID 720628 | FP displacement of TRITC-Tn7 peptide from DD(E); 0% set at plate's compound-well median | inhibition, % at 8.3 µM | hit rate 5% among 460 | shares compounds with Tn7 DDE FP;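 active means inhibition above the campaign cutoff, the mean of compounds within control limits plus 3 SD, cut at about 14% in these data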;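 further: 100% = median FP of high control wells holding Aha-Tn7 inhibitor peptide; displacers lower polarization since freed probe rises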
DDE Tn7 FP ctr = counter-screen for inhibitors of Tn7 peptide binding to fibrin DD(E); shares compounds with Tn7 DDE FP; TRITC-Tn7 probe displacement, fluorescence polarization; inhibition, % at 8.3 µM; hit rate 3% among 460; AID 720633;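 active means inhibition above the cutoff, the mean of compounds lying between the control bounds plus 3 SD of those compounds, cut at about 17% in these data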;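 further: 0% = median of compound sample wells and 100% = excess unlabeled Aha-Tn7 peptide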
* hit, by the source's call; i = inactive; . = no result given.

SMILES	Neddyl block	PKA-R2B act	Tn7 DDE FP	Tn6 DDE FP	PKA-R1A activ	Tn7 DDE conf	DDE Tn7 FP ctr
O=c1oc2ccccc2cc1-c1nc(-c2cccs2)cs1	33.7	-7.6	8.1	1.8	-6.2	.	.
C[C@H]1CN[C@@H](CCO)/C1=C\c1ccccc1	-6.8	1.5	13.9*	-1.4	-7.2	3.0	5.2
CC(C)C[C@@H]1COc2cc(Br)ccc2S(=O)(=O)N1Cc1cn(Cc2ccc(Cl)cc2)nn1	.	.	-4.4	-2.6	.	.	.
COCCCNC(=O)CSc1nnc(-c2ccncc2)n1-c1ccc(OC)cc1	.	.	-14.5	7.3	.	.	.
COC(=O)C1=C(C)N(Cc2cccc(C(F)(F)F)c2)C(=NCc2cc(OC)c(OC)c(OC)c2)NC1c1ccccc1C(F)(F)F (stereo unspecified)	.	.	-0.9	7.7	.	.	.
O=C1CCCc2cc3c(cc21)CC1(C3)Cc2cc3c(cc2C1)C(=O)CCC3	-3.8	2.0	14.1*	5.2	1.1	8.2	1.9
CCOc1ccc(C(=O)CSc2nnc(SCc3ccc(Cl)cc3)s2)cc1	.	.	-3.0	4.2	.	.	.
COc1ccc(N2C(=O)c3cccc4c(N(C)CCO)ccc(c34)C2=O)cc1	-91.0	-1.6	-2.2	-1.9	2.4	.	.
CCOC(=O)C1=C(C(=O)OCC)C2N(Cc3ccc(Br)cc3)c3ccccc3[C@@]23C[C@@H](C(=O)OC)N(S(=O)(=O)c2ccc(Br)cc2)C3=N1 (stereo partly specified)	.	.	2.1	-6.0	.	.	.
Cc1ccc(N/C=C/C(=O)c2ccc(C)cc2)cc1	14.9	-8.7	14.7*	4.0	-18.6	3.4	3.4
S=c1[nH]c2ccccc2n2c(=S)[nH]nc12	-34.7	3.7	1.8	2.7	-7.3	.	.
COc1ccccc1NC(=O)c1cc(S(=O)(=O)N2CCCC2)cn1C	0.6	-13.5	15.1*	4.2	-8.8	-4.6	-6.0
COC(=O)C1CN(Cc2cn(CCC3OCCO3)nn2)CCS(=O)(=O)N1Cc1ccc(F)cc1 (stereo unspecified)	.	.	0.7	-0.7	.	.	.
O=C(Nc1ccccc1)OCCN1C(=O)CCC12CCC(c1ccc(Cl)cc1)CC2 (stereo unspecified)	.	.	7.3	13.0	.	.	.
CC(=O)c1cccc(NC(=O)c2cnn3c(C)cc(C)nc23)c1	.	.	0.4	2.7	.	.	.
O=C1c2cccc3c(O)ccc(c23)C(=O)N1Cc1ccco1	-231.8	-7.8	55.9*	11.6	-1.0	6.0	4.3
O=C1c2cccc3c(O)ccc(c23)C(=O)N1c1ccc(Cl)cc1	i	0.9	40.3*	13.5	-1.8	3.0	7.8
C[C@H]1C(=O)N2[C@@H](C[C@]3(c4c[nH]c5ccccc45)c4ccccc4N(S(=O)(=O)c4ccccc4)[C@H]23)C(=O)N1C	.	.	-5.2	-3.8	.	.	.
Cc1ccccc1S(=O)Cc1ccc(C(=O)NC2CCN(Cc3ccccc3)CC2)o1 (stereo unspecified)	-6.0	3.4	14.0*	-9.7	-9.0	5.3	-4.5
COc1ccc(-c2cn3cccnc3n2)cc1NC(=O)C1CC1	26.4	-7.6	.	.	11.6	.	.
CCN(CC)C(=O)CC[C@H]1CC[C@]2(CCCN(C(=O)c3cccnc3)C2)O1	.	.	-4.7	-7.3	.	.	.
CCOC(=O)Cc1csc(NC(=O)/C=C/c2ccco2)n1	-5.8	-2.2	1.0	4.4	0.5	.	.
COc1cc(/C=C/C(=O)OCC(=O)Nc2cc(S(=O)(=O)N(C)C)ccc2Cl)ccc1O	.	4.1	-6.2	-0.4	-8.4	.	.
CN(C)/C=C1\C=C2C(=O)c3ccccc3N2C1=O	-363.8	4.6	30.4*	-0.5	-1.9	53.3*	23.9*
COc1ccc(CCC(=O)N2CCN(c3ccccc3)CC2)cc1OC	5.1	-3.2	15.3*	1.4	1.5	-2.8	-14.4
CC(C)CCOc1ccc(C(=O)NCC(c2cccs2)N2CCOCC2)cc1 (stereo unspecified)	8.9	4.2	15.0*	-4.3	7.4	1.7	-0.6
COc1ccccc1NS(=O)(=O)c1cc(Cl)ccc1OC	3.1	5.6	13.8*	4.5	9.0	10.4	7.4

Bioassay records deposited in PubChem BioAssay by several laboratories.
